Measured values as given in ChEMBL document CHEMBL4715728, “New bifunctional antioxidant/σ1 agonist ligands: Preliminary chemico-physical and biological evaluation” (Bioorg Med Chem, 2016).

Assays:
[1] = Stability of compound in fasted state stimulated intestinal fluid at pH 1.3 assessed as half life in presence of 10 mg/ml pepsin by HPLC-UV assay; format: ADME; conditions: fasted state simulated intestinal fluid with pepsin
Summary of the method: (§1)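 HCl buffer with pepsin or phosphate buffer with pancreatin (10 or 40 mg/ml), preincubated at 37 °C. Drug stock (50 µM in ethanol/fasted state intestinal fluid 1:9) added and shaken at 37 °C, 650 rpm. Samples quenched with ice-cold acetonitrile containing 0.5% formic acid, centrifuged at 2 °C, and the supernatant assayed by HPLC-UV. Three experiments.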

[2] = Stability of compound in phosphate buffer at pH 7.4 assessed as compound half life by HPLC-UV assay; format: physicochemical
Summary of the method: (§2)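 Chemical hydrolysis in 0.02 M HCl buffer pH 1.3 (non-enzymatic simulated gastric fluid) or 0.02 M phosphate buffer pH 7.4, each containing 20% acetonitrile, at 37 °C. Started by adding the 10^-4 M acetonitrile stock. Samples taken over time and analyzed by HPLC-UV at 220 nm. Rate constants are means of triplicates.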

[3] = Cytotoxicity against Sprague-Dawley rat Cerebral cortex neuron assessed as cell viability at 0.1 uM incubated for 24 hrs by MTT assay relative to control; format: tissue-based; conditions: cerebral cortex neurons, read-out: Activity
Summary of the method: (§3)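 Primary fetal rat cortical neurons, matured 8 days, treated 24 h at 37 °C with compound (0.1–100 µM; 0.5% DMSO or water vehicle). MTT 0.7 mg/ml was then added for 30 min at 37 °C, and formazan was extracted with isopropanol/formic acid (95:5) and read at 560 nm. Untreated control was set as 100% viability. Four independent experiments.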

[4] = Cytotoxicity against Sprague-Dawley rat Cerebral cortex neuron assessed as cell viability at 1 uM incubated for 24 hrs by MTT assay relative to control; format: tissue-based; conditions: cerebral cortex neurons, read-out: Activity; summary of the method: as §3
[5] = Cytotoxicity against Sprague-Dawley rat Cerebral cortex neuron assessed as cell viability at 10 uM incubated for 24 hrs by MTT assay relative to control; format: tissue-based; conditions: cerebral cortex neurons, read-out: Activity; summary of the method: as §3
[6] = Cytotoxicity against Sprague-Dawley rat Cerebral cortex neuron assessed as cell viability at 25 uM incubated for 24 hrs by MTT assay relative to control; format: tissue-based; conditions: cerebral cortex neurons, read-out: Activity; summary of the method: as §3
[7] = Cytotoxicity against rat Sprague-Dawley Cerebral cortex neuron assessed as cell viability at 50 uM incubated for 24 hrs by MTT assay relative to control; format: tissue-based; conditions: cerebral cortex neurons, read-out: Activity; summary of the method: as §3
[8] = Cytotoxicity against Sprague-Dawley rat Cerebral cortex neuron assessed as LDH activity at 0.1 uM incubated for 24 hrs by LDH assay (reference value: […]); format: tissue-based
Summary of the method: (§4)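 Primary fetal rat cortical neurons, matured 8 days on poly-D-lysine, exposed 24 h at 37 °C to compound (0.1–100 µM; DMSO 0.5% or water vehicle). LDH released into 100 µl culture medium was measured by kit as the rate of NAD+ reduction (absorbance increase at 490 nm). Positive control was mitomycin C. Four independent experiments.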

[9] = Cytotoxicity against Sprague-Dawley rat Cerebral cortex neuron assessed as LDH activity at 1 uM incubated for 24 hrs by LDH assay (reference value: […]); format: tissue-based; summary of the method: as §4
[10] = Cytotoxicity against Sprague-Dawley rat Cerebral cortex neuron assessed as LDH activity at 50 uM incubated for 24 hrs by LDH assay (reference value: […]); format: tissue-based; summary of the method: as §4
[11] = Cytotoxicity against Sprague-Dawley rat Cerebral cortex neuron assessed as LDH activity at 100 uM incubated for 24 hrs by LDH assay (reference value: […]); format: tissue-based; summary of the method: as §4
[12] = Antioxidant activity in Sprague-Dawley rat Cerebral cortex neuron assessed as total antioxidant capacity by measuring trolox equivalents at 10 uM after 24 hrs; format: functional
Summary of the method: (§5)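 Primary cerebral cortex neurons from rat fetuses, grown on poly-D-lysine in neurobasal medium with fetal calf serum (5% CO2, 37 °C), tested after 8 days in culture. Compounds in DMSO (0.5%) or sterile water were added and incubated 24 h at 37 °C. Cells were washed in ice-cold PBS and homogenized in 0.9% saline. Intracellular TAC (Trolox equiv.) and TOS (H2O2 equiv.) were read by kit. Ascorbic acid 10 µM (TAC) and H2O2 25 µM (TOS) served as positive controls. Four independent experiments.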

[13] = Antioxidant activity in Sprague-Dawley rat Cerebral cortex neuron assessed as total antioxidant capacity by measuring trolox equivalents at 50 uM after 24 hrs; format: functional; summary of the method: as §5
[14] = Antioxidant activity in Sprague-Dawley rat Cerebral cortex neuron assessed as total antioxidant capacity by measuring trolox equivalents at 100 uM after 24 hrs; format: functional; summary of the method: as §5
[15] = Antioxidant activity in Sprague-Dawley rat Cerebral cortex neuron assessed as total oxidative stress level by measuring H2O2 equivalents at 0.1 uM after 24 hrs (reference value: 2.3 +/- 0.3 umol/L); format: functional; summary of the method: as §5
[16] = Antioxidant activity in Sprague-Dawley rat Cerebral cortex neuron assessed as total oxidative stress level by measuring H2O2 equivalents at 1 uM after 24 hrs (reference value: 2.3 +/- 0.3 umol/L); format: functional; summary of the method: as §5
[17] = Antioxidant activity in Sprague-Dawley rat Cerebral cortex neuron assessed as total oxidative stress level by measuring H2O2 equivalents at 10 uM after 24 hrs (reference value: 2.3 +/- 0.3 umol/L); format: functional; summary of the method: as §5
[18] = Antioxidant activity in Sprague-Dawley rat Cerebral cortex neuron assessed as total oxidative stress level by measuring H2O2 equivalents at 100 uM after 24 hrs (reference value: 2.3 +/- 0.3 umol/L); format: functional; summary of the method: as §5
[19] = Stability of compound in fasted state stimulated intestinal fluid at pH 1.3 assessed as half life in presence of 40 mg/ml pepsin by HPLC-UV assay; format: ADME; conditions: fasted state simulated intestinal fluid with pepsin; summary of the method: as §1
[20] = Stability of compound in fasted state stimulated intestinal fluid at pH 7.4 assessed as half life in presence of 10 mg/ml pancreatin by HPLC-UV assay; format: ADME; conditions: for half-life: fasted state simulated intestinal fluid with pancreatin; summary of the method: as §1
[21] = Stability of compound in fasted state stimulated intestinal fluid at pH 7.4 assessed as half life in presence of 40 mg/ml pancreatin by HPLC-UV assay; format: ADME; conditions: for half-life: fasted state simulated intestinal fluid with pancreatin; summary of the method: as §1
[22] = Stability of compound in rat plasma assessed as half life by HPLC-UV assay; format: ADME, cell-free
Summary of the method: (§6)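 Citrated human or rat plasma diluted to 80% with 0.02 M phosphate buffer pH 7.4, 37 °C with shaking. Compound added from a 1 mg/ml acetonitrile stock. Aliquots deproteinized with 0.01 M HCl in methanol, centrifuged, and analyzed by HPLC-UV (C8 column, KH2PO4/methanol pH 2.5, 220 nm). Remaining intact compound plotted against time. Three experiments.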

[23] = Stability of compound in non-enzymatic stimulated-gastric fluid at pH 1.3 assessed as rate of compound hydrolysis by HPLC-UV assay; format: physicochemical; conditions: simulated gi fluid; summary of the method: as §2
[24] = Stability of compound in phosphate buffer at pH 7.4 assessed as rate of compound hydrolysis by HPLC-UV assay; format: physicochemical; summary of the method: as §2
[25] = Stability of compound in fasted state stimulated intestinal fluid at pH 1.3 assessed as rate of compound hydrolysis in presence of 10 mg/ml pepsin by HPLC-UV assay; format: ADME; conditions: isolated protein; summary of the method: as §1
[26] = Stability of compound in fasted state stimulated intestinal fluid at pH 1.3 assessed as rate of compound hydrolysis in presence of 40 mg/ml pepsin by HPLC-UV assay; format: ADME; conditions: isolated protein; summary of the method: as §1
[27] = Stability of compound in human plasma assessed as rate of compound hydrolysis by HPLC-UV assay; format: ADME, cell-free; summary of the method: as §6

Compound | half-life [1] [h] | half-life [2] [h] | viability at 24 h, 0.1 µM [3] [%] | viability at 24 h, 1 µM [4] [%] | viability at 24 h, 10 µM [5] [%] | viability at 24 h, 25 µM [6] [%] | viability at 24 h, 50 µM [7] [%] | Activity [8] [mU/ml] | Activity [9] [mU/ml] | Activity [10] [mU/ml] | Activity [11] [mU/ml] | TAC [12] [mmol/L] | TAC [13] [mmol/L] | TAC [14] [mmol/L] | Activity [15] [µmol/L] | Activity [16] [µmol/L] | Activity [17] [µmol/L] | Activity [18] [µmol/L] | half-life [19] [h] | Drug degradation [23] [h⁻¹] | other results
COc1ccc(CN2CCC(OC(=O)CCCCC3CCSS3)CC2)cc1 (configuration not stated) | 39.1 | 37 | 99.5 | 98.4 | 97.1 | 96.2 | 95 | 0.28 | 0.29 | 0.34 | 0.34 | 11 | 10.9 | 10.7 | 0.5 | 0.4 | 0.4 | 0.5 | 22.2 | 0.013 | half-life [20]: 2.78 h; half-life [21]: 2.83 h; half-life [22]: 0.46 h; Drug degradation [24]: 0.019 h⁻¹; Drug degradation [25]: 0.018 h⁻¹; Drug degradation [26]: 0.031 h⁻¹; Drug degradation [27]: 1.14 h⁻¹
O=C(CCCCC1CCSS1)N1CCN(Cc2ccc(F)cc2)CC1 (configuration not stated) | 107 | 81 | 99.3 | 97.5 | 97.2 | 96 | 96.5 | 0.3 | 0.28 | 0.34 | 0.34 | 12.6 | 11.4 | 11.1 | 0.4 | 0.5 | 0.4 | 0.5 | 37.2 | 0.008 | half-life [20]: 75.1 h; half-life [21]: 32.3 h; half-life [22]: 2.92 h; Drug degradation [24]: 0.009 h⁻¹; Drug degradation [25]: 0.007 h⁻¹; Drug degradation [26]: 0.019 h⁻¹; Drug degradation [27]: 0.165 h⁻¹
COc1ccc(CN2CCN(C(=O)CCCCC3CCSS3)CC2)cc1 (configuration not stated) | 112 | 238 | 98.1 | 97.4 | 96.1 | 95.3 | 92.7 | 0.28 | 0.3 | 0.34 | 0.34 | 10.9 | 11 | 10.8 | 0.4 | 0.5 | 0.5 | 0.5 | 23.7 | 0.003 | half-life [20]: 60.9 h; half-life [21]: 41.6 h; half-life [22]: 4.13 h; Drug degradation [24]: 0.003 h⁻¹; Drug degradation [25]: 0.006 h⁻¹; Drug degradation [26]: 0.029 h⁻¹; Drug degradation [27]: 0.13 h⁻¹
O=C(CCCCC1CCSS1)OC1CCN(Cc2ccccc2)CC1 (configuration not stated) | 24.5 | 40.5 | 99.8 | 98.7 | 97.8 | 98.1 | 97.6 | 0.3 | 0.26 | 0.3 | 0.32 | 11.4 | 13.6 | 12.5 | 0.5 | 0.5 | 0.4 | 0.5 | 23.1 | 0.012 | half-life [20]: 0.29 h; half-life [21]: 0.09 h; t1/2 [22]: Unstable; Drug degradation [24]: 0.017 h⁻¹; Drug degradation [25]: 0.028 h⁻¹; Drug degradation [26]: 0.028 h⁻¹; Drug degradation [27]: 1.61 h⁻¹
O=C(CCCCC1CCSS1)OC1CCN(Cc2ccc(F)cc2)CC1 (configuration not stated) | 3.77 | 38 | 97.5 | 98.3 | 96.9 | 97.1 | 95.8 | 0.3 | 0.3 | 0.32 | 0.32 | 11.1 | 13.5 | 12.4 | 0.4 | 0.4 | 0.4 | 0.5 | 0.68 | 0.015 | t1/2 ([20]; simulated gi fluid): Unstable; t1/2 ([21]; simulated gi fluid): Unstable; half-life [22]: 0.56 h; Drug degradation [24]: 0.019 h⁻¹; Drug degradation [25]: 0.184 h⁻¹; Drug degradation [26]: 1.019 h⁻¹; Drug degradation [27]: 0.856 h⁻¹
O=C(CCCCC1CCSS1)N1CCN(Cc2ccccc2)CC1 (configuration not stated) | 69 | 53.8 | 99.4 | 98.6 | 97.5 | 96.8 | 96 | 0.3 | 0.32 | 0.34 | 0.34 | 12.6 | 14.8 | 14.6 | 0.5 | 0.5 | 0.4 | 0.5 | 66.2 | 0.007 | half-life [20]: 22.2 h; half-life [21]: 9.58 h; t1/2 [22]: Unstable; Drug degradation [24]: 0.013 h⁻¹; Drug degradation [25]: 0.01 h⁻¹; Drug degradation [26]: 0.01 h⁻¹; Drug degradation [27]: 0.39 h⁻¹
